From ChEMBL document CHEMBL1126625, “7-Azetidinylquinolones as antibacterial agents. Synthesis and structure-activity relationships” (J Med Chem, 1993)
In brackets after ≈: the same amount, converted by molar mass.

Legend:
Assay type in all cases: functional
[1] = tested on: Bacillus cereus; test: Minimum inhibitory concentration (MIC) preventing growth of Bacillus cereus
[2] = tested on: Bacillus subtilis; test: Minimum inhibitory concentration (MIC) preventing growth of Bacillus subtilis
[3] = tested on: Escherichia coli; test: Minimum inhibitory concentration (MIC)preventing growth of Escherichia coli
[4] = tested on: Klebsiella pneumoniae; test: Minimum inhibitory concentration (MIC)preventing growth of Klebsiella pneumoniae
[5] = tested on: Morganella morganii; test: Minimum inhibitory concentration (MIC) preventing growth of Morganella morganii
[6] = tested on: Proteus vulgaris; test: Minimum inhibitory concentration (MIC) preventing growth of Proteus vulgaris
[7] = tested on: Staphylococcus epidermidis; test: Minimum inhibitory concentration (MIC) preventing growth of Staphylococcus epidermidis
[8] = tested on: Staphylococcus aureus; test: Minimum inhibitory concentration (MIC) preventing growth of […]
[9] = tested on: Enterococcus faecalis; test: Minimum inhibitory concentration (MIC) preventing growth of Streptococcus faecalis ATCC 10541
[10] = tested on: Enterobacter cloacae; test: Minimum inhibitory concentration (MIC)preventing growth of Enterobacter cloacae
[11] = tested on: Pseudomonas aeruginosa; test: Minimum inhibitory concentration (MIC)preventing growth of Pseudomonas aeruginosa
[12] = tested on: Escherichia coli; test: Efficacy on systemic infections after oral administration in mice was determined against Escherichia coli HM-42
How it was run: (§1)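 Mouse protection test using 4 groups of 10 mice. Mice were infected intraperitoneally with a bacterial suspension slightly above LD100. A single oral dose was given immediately after infection, with four doses, one per group, chosen from in vitro activity. Survival was scored after one week, and ED50 (total mg/kg protecting 50% of mice) was interpolated from group survival rates.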

[13] = tested on: Pseudomonas aeruginosa; test: Efficacy on systemic infections after oral administration in mice was determined against Pseudomonas aeruginosa HS-116; how it was run: as §1
[14] = tested on: Staphylococcus aureus; test: Efficacy on systemic infections after oral administration in mice was determined against […] HS-93; how it was run: as §1

SMILES | MIC [1] [µg/mL] | MIC [2] [µg/mL] | MIC [3] [µg/mL] | MIC [4] [µg/mL] | MIC [5] [µg/mL] | MIC [6] [µg/mL] | MIC [7] [µg/mL] | MIC [8] [µg/mL] | MIC [9] [µg/mL] | MIC [10] [µg/mL] | MIC [11] [µg/mL] | ED50 [12] [mg/kg] | ED50 [13] [mg/kg] | ED50 [14] [mg/kg]
CC1(N)CN(c2cc3c(cc2F)c(=O)c(C(=O)O)cn3-c2ccc(F)cc2)C1 | 0.12 (≈ 0.311 µM) | 0.06 (≈ 0.156 µM) | 0.12 (≈ 0.311 µM) | 0.12 (≈ 0.311 µM) | 0.25 (≈ 0.649 µM) | 0.25 (≈ 0.649 µM) | 0.12 (≈ 0.311 µM) | 0.12 (≈ 0.311 µM) | 2 (≈ 5.19 µM) | 0.12 (≈ 0.311 µM) | 2 (≈ 5.19 µM) | – | – | –
CCn1cc(C(=O)O)c(=O)c2c(N)c(F)c(N3CC(C)(N)C3)c(F)c21 | 1 (≈ 2.84 µM) | 0.12 (≈ 0.341 µM) | 0.25 (≈ 0.71 µM) | 0.25 (≈ 0.71 µM) | 0.25 (≈ 0.71 µM) | 0.5 (≈ 1.42 µM) | 0.5 (≈ 1.42 µM) | 0.5 (≈ 1.42 µM) | 1 (≈ 2.84 µM) | 0.25 (≈ 0.71 µM) | 2 (≈ 5.68 µM) | – | – | –
NC(=O)C1CN(c2c(F)cc3c(=O)c(C(=O)O)cn(C4CC4)c3c2F)C1 | 0.25 (≈ 0.688 µM) | 0.06 (≈ 0.165 µM) | 0.25 (≈ 0.688 µM) | 0.06 (≈ 0.165 µM) | 0.25 (≈ 0.688 µM) | 0.25 (≈ 0.688 µM) | 0.5 (≈ 1.38 µM) | 0.25 (≈ 0.688 µM) | 0.5 (≈ 1.38 µM) | 0.25 (≈ 0.688 µM) | 4 (≈ 11 µM) | – | – | –
CS(=O)(=O)OC1CN(c2c(F)cc3c(=O)c(C(=O)O)cn(C4CC4)c3c2F)C1 | 0.12 (≈ 0.29 µM) | 0.015 (≈ 0.0362 µM) | 0.25 (≈ 0.603 µM) | 0.015 (≈ 0.0362 µM) | 0.5 (≈ 1.21 µM) | 0.25 (≈ 0.603 µM) | 0.06 (≈ 0.145 µM) | 0.06 (≈ 0.145 µM) | 0.5 (≈ 1.21 µM) | 0.5 (≈ 1.21 µM) | 8 (≈ 19.3 µM) | – | – | –
CNC1CN(c2cc3c(cc2F)c(=O)c2c(=O)[nH]sc2n3C2CC2)C1 | 0.12 (≈ 0.333 µM) | 0.03 (≈ 0.0832 µM) | 0.03 (≈ 0.0832 µM) | 0.12 (≈ 0.333 µM) | 0.06 (≈ 0.166 µM) | 0.12 (≈ 0.333 µM) | 0.12 (≈ 0.333 µM) | 0.12 (≈ 0.333 µM) | 0.25 (≈ 0.694 µM) | 0.12 (≈ 0.333 µM) | 0.5 (≈ 1.39 µM) | – | – | –
CC1(O)CN(c2cc3c(cc2F)c(=O)c(C(=O)O)cn3C2CC2)C1 | 0.12 (≈ 0.361 µM) | 0.06 (≈ 0.181 µM) | 0.25 (≈ 0.752 µM) | 0.06 (≈ 0.181 µM) | 0.25 (≈ 0.752 µM) | 0.12 (≈ 0.361 µM) | 0.12 (≈ 0.361 µM) | 0.12 (≈ 0.361 µM) | 1 (≈ 3.01 µM) | 0.12 (≈ 0.361 µM) | 2 (≈ 6.02 µM) | – | – | –
O=C(O)c1cn(C2CC2)c2c(F)c(N3CC(O)C3)c(F)cc2c1=O | 0.03 (≈ 0.0892 µM) | 0.007 (≈ 0.0208 µM) | 0.06 (≈ 0.178 µM) | 0.007 (≈ 0.0208 µM) | 0.06 (≈ 0.178 µM) | 0.06 (≈ 0.178 µM) | 0.12 (≈ 0.357 µM) | 0.06 (≈ 0.178 µM) | 0.5 (≈ 1.49 µM) | 0.06 (≈ 0.178 µM) | 2 (≈ 5.95 µM) | 11.3 | 61.3 | 29.7
O=C(O)c1cn(C2CC2)c2c(F)c(N3CC(N4CCCC4)C3)c(F)cc2c1=O | 0.12 (≈ 0.308 µM) | 0.06 (≈ 0.154 µM) | 0.06 (≈ 0.154 µM) | 0.12 (≈ 0.308 µM) | 0.12 (≈ 0.308 µM) | 0.25 (≈ 0.642 µM) | 0.12 (≈ 0.308 µM) | 0.12 (≈ 0.308 µM) | 0.5 (≈ 1.28 µM) | 0.06 (≈ 0.154 µM) | 2 (≈ 5.14 µM) | – | – | –
CC1(n2cccc2)CN(c2c(F)cc3c(=O)c(C(=O)O)cn(C4CC4)c3c2F)C1 | 0.25 (≈ 0.626 µM) | 0.015 (≈ 0.0376 µM) | 1 (≈ 2.5 µM) | 0.25 (≈ 0.626 µM) | 1 (≈ 2.5 µM) | 1 (≈ 2.5 µM) | 0.25 (≈ 0.626 µM) | 0.25 (≈ 0.626 µM) | 2 (≈ 5.01 µM) | 2 (≈ 5.01 µM) | 8 (≈ 20 µM) | – | – | –
CNC1(C)CN(c2cc3c(cc2F)c(=O)c2c(=O)[nH]sc2n3C2CC2)C1 | 0.06 (≈ 0.16 µM) | 0.03 (≈ 0.0801 µM) | 0.03 (≈ 0.0801 µM) | 0.03 (≈ 0.0801 µM) | 0.06 (≈ 0.16 µM) | 0.12 (≈ 0.32 µM) | 0.06 (≈ 0.16 µM) | 0.06 (≈ 0.16 µM) | 0.06 (≈ 0.16 µM) | 0.06 (≈ 0.16 µM) | 0.5 (≈ 1.34 µM) | – | – | –
